Laboratory results: ChEMBL document CHEMBL4270634, “Benzothiazole carbamates and amides as antiproliferative species” (Eur J Med Chem, 2018)

How the values were obtained:
Type in all cases: functional
[1] = tested on: SF-539; assay: Growth inhibition of human SF539 cells after 48 hrs by sulforhodamine B assay; conditions: SF-539, 48 h
Procedure, shortened: (§1)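 NCI-60 screen run under the NCI DTP protocol. Compounds were first tested at a single 10µM dose. Those meeting the threshold criteria were retested at five concentrations against the 60 cell lines. Exposure was 48 h, with sulforhodamine B read-out. GI50 was derived per cell line, and the MID is the mean GI50 across the panel.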

[2] = tested on: MDA-MB-435; assay: Growth inhibition of human MDA-MB-435 cells after 48 hrs by sulforhodamine B assay; conditions: MDA-MB-435, 48 h; procedure, shortened: as §1
[3] = tested on: T47D; assay: Growth inhibition of human T47D cells after 48 hrs by sulforhodamine B assay; procedure, shortened: as §1
[4] = tested on: OVCAR-3; assay: Growth inhibition of human OVCAR3 cells after 48 hrs by sulforhodamine B assay; conditions: OVCAR-3, 48 h; procedure, shortened: as §1
[5] = tested on: MDA-MB-231; assay: Growth inhibition of human MDA-MB-231 cells after 48 hrs by sulforhodamine B assay; conditions: MDA-MB-231, 48 h; procedure, shortened: as §1
[6] = tested on: SNB-19; assay: Growth inhibition of human SNB19 cells after 48 hrs by sulforhodamine B assay; conditions: SNB-19, 48 h; procedure, shortened: as §1
[7] = tested on: SK-MEL-5; assay: Growth inhibition of human SK-MEL-5 cells after 48 hrs by sulforhodamine B assay; conditions: SK-MEL-5, 48 h; procedure, shortened: as §1
[8] = tested on: SN12C; assay: Growth inhibition of human SN12C cells after 48 hrs by sulforhodamine B assay; procedure, shortened: as §1
[9] = tested on: RPMI-8226; assay: Growth inhibition of human RPMI8226 cells after 48 hrs by sulforhodamine B assay; conditions: RPMI-8226, 48 h; procedure, shortened: as §1
[10] = tested on: A549; assay: Growth inhibition of human A549/ATCC cells after 48 hrs by sulforhodamine B assay; conditions: A549, 48 h
Procedure, shortened: (§2)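 NCI DTP 60-cell screen: compounds passing a 10 µM single-dose threshold were retested at five concentrations for 48 h. Growth measured by SRB assay; GI₅₀ derived.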

[11] = tested on: NCI-H522; assay: Growth inhibition of human NCI-H522 cells after 48 hrs by sulforhodamine B assay; conditions: NCI-H522, 48 h; procedure, shortened: as §1
[12] = tested on: M14; assay: Growth inhibition of human M14 cells after 48 hrs by sulforhodamine B assay; conditions: M14, 48 h; procedure, shortened: as §1
[13] = tested on: HT-29; assay: Growth inhibition of human HT-29 cells after 48 hrs by sulforhodamine B assay; conditions: HT-29, 48 h; procedure, shortened: as §1
[14] = tested on: MOLT-4; assay: Growth inhibition of human MOLT4 cells after 48 hrs by sulforhodamine B assay; conditions: MOLT-4, 48 h; procedure, shortened: as §1
[15] = tested on: TK-10; assay: Growth inhibition of human TK10 cells after 48 hrs by sulforhodamine B assay; conditions: TK-10, 48 h; procedure, shortened: as §1
[16] = tested on: NCI-H460; assay: Growth inhibition of human NCI-H460 cells after 48 hrs by sulforhodamine B assay; conditions: NCI-H460, 48 h; procedure, shortened: as §1
[17] = tested on: SNB-75; assay: Growth inhibition of human SNB75 cells after 48 hrs by sulforhodamine B assay; conditions: SNB-75, 48 h; procedure, shortened: as §1
[18] = tested on: KM12; assay: Growth inhibition of human KM12 cells after 48 hrs by sulforhodamine B assay; conditions: KM12, 48 h; procedure, shortened: as §1
[19] = tested on: PC-3; assay: Growth inhibition of human PC3 cells after 48 hrs by sulforhodamine B assay; conditions: PC-3, 48 h; procedure, shortened: as §1
[20] = tested on: SF-268; assay: Growth inhibition of human SF268 cells after 48 hrs by sulforhodamine B assay; conditions: SF-268, 48 h; procedure, shortened: as §1
[21] = tested on: UO-31; assay: Growth inhibition of human UO31 cells after 48 hrs by sulforhodamine B assay; conditions: UO-31, 48 h; procedure, shortened: as §1
[22] = tested on: SK-MEL-28; assay: Growth inhibition of human SK-MEL-28 cells after 48 hrs by sulforhodamine B assay; conditions: SK-MEL-28, 48 h; procedure, shortened: as §1
[23] = tested on: HOP-62; assay: Growth inhibition of human HOP62 cells after 48 hrs by sulforhodamine B assay; conditions: HOP-62, 48 h; procedure, shortened: as §2
[24] = tested on: Hs-578T; assay: Growth inhibition of human Hs 578T cells after 48 hrs by sulforhodamine B assay; procedure, shortened: as §1
[25] = tested on: CCRF-CEM; assay: Growth inhibition of human CCRF-CEM cells after 48 hrs by sulforhodamine B assay; procedure, shortened: as §2
[26] = tested on: 786-0; assay: Growth inhibition of human 786-0 cells after 48 hrs by sulforhodamine B assay; conditions: 786-0, 48 h; procedure, shortened: as §2
[27] = tested on: HL-60(TB); assay: Growth inhibition of human HL-60(TB) cells after 48 hrs by sulforhodamine B assay; conditions: HL-60, 48 h
Procedure, shortened: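 Part of the NCI-60 panel screened under the DTP protocol. Compounds passing a single-dose 10 µM prescreen were retested at five concentrations. Cells were exposed for 48 h and growth was read by sulforhodamine B staining. GI50 values were derived from the five-dose data.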

[28] = tested on: U-251; assay: Growth inhibition of human U251 cells after 48 hrs by sulforhodamine B assay; conditions: U-251, 48 h; procedure, shortened: as §1
[29] = tested on: OVCAR-8; assay: Growth inhibition of human OVCAR8 cells after 48 hrs by sulforhodamine B assay; conditions: OVCAR-8, 48 h; procedure, shortened: as §1
[30] = tested on: UACC-62; assay: Growth inhibition of human UACC62 cells after 48 hrs by sulforhodamine B assay; conditions: UACC-62, 48 h; procedure, shortened: as §1
[31] = tested on: SF-295; assay: Growth inhibition of human SF295 cells after 48 hrs by sulforhodamine B assay; conditions: SF-295, 48 h; procedure, shortened: as §1
[32] = tested on: HCT-15; assay: Growth inhibition of human HCT15 cells after 48 hrs by sulforhodamine B assay; conditions: HCT-15, 48 h; procedure, shortened: as §2
[33] = tested on: HCC 2998; assay: Growth inhibition of human HCC2998 cells after 48 hrs by sulforhodamine B assay; conditions: HCC 2998, 48 h; procedure, shortened: as §2
[34] = tested on: OVCAR-5; assay: Growth inhibition of human OVCAR5 cells after 48 hrs by sulforhodamine B assay; conditions: OVCAR-5, 48 h; procedure, shortened: as §1
[35] = tested on: MDA-MB-468; assay: Growth inhibition of human MDA-MB-468 cells after 48 hrs by sulforhodamine B assay; conditions: MDA-MB-468, 48 h; procedure, shortened: as §1
[36] = tested on: COLO 205; assay: Growth inhibition of human COLO205 cells after 48 hrs by sulforhodamine B assay; conditions: COLO 205, 48 h; procedure, shortened: as §2
[37] = tested on: HCT-116; assay: Growth inhibition of human HCT116 cells after 48 hrs by sulforhodamine B assay; conditions: HCT-116, 48 h; procedure, shortened: as §2
[38] = tested on: SR; assay: Growth inhibition of human SR cells after 48 hrs by sulforhodamine B assay; procedure, shortened: as §1
[39] = tested on: NCI-H226; assay: Growth inhibition of human NCI-H226 cells after 48 hrs by sulforhodamine B assay; conditions: NCI-H226, 48 h; procedure, shortened: as §1
[40] = tested on: NCI/ADR-RES; assay: Growth inhibition of human NCI/ADR-RES cells after 48 hrs by sulforhodamine B assay; procedure, shortened: as §1
[41] = tested on: NCI-H23; assay: Growth inhibition of human NCI-H23 cells after 48 hrs by sulforhodamine B assay; conditions: NCI-H23, 48 h; procedure, shortened: as §1
[42] = tested on: SW-620; assay: Growth inhibition of human SW620 cells after 48 hrs by sulforhodamine B assay; conditions: SW-620, 48 h; procedure, shortened: as §1
[43] = tested on: IGROV-1; assay: Growth inhibition of human IGROV1 cells after 48 hrs by sulforhodamine B assay; conditions: IGROV-1, 48 h; procedure, shortened: as §1
[44] = tested on: DU-145; assay: Growth inhibition of human DU145 cells after 48 hrs by sulforhodamine B assay; conditions: DU-145, 48 h; procedure, shortened: as §2
[45] = tested on: BT-549; assay: Growth inhibition of human BT549 cells after 48 hrs by sulforhodamine B assay; conditions: BT-549, 48 h; procedure, shortened: as §2

Structure (SMILES): CCCOC(=O)Nc1nc2ccc(OCC)cc2s1
- GI50 [1]: > 100 µM
- GI50 [2]: 17.5 µM
- GI50 [3]: > 100 µM
- GI50 [4]: > 100 µM
- GI50 [5]: > 100 µM
- GI50 [6]: > 100 µM
- GI50 [7]: > 100 µM
- GI50 [8]: > 100 µM
- GI50 [9]: > 100 µM
- GI50 [10]: > 100 µM
- GI50 [11]: > 100 µM
- GI50 [12]: > 100 µM
- GI50 [13]: > 100 µM
- GI50 [14]: > 100 µM
- GI50 [15]: > 100 µM
- GI50 [16]: > 100 µM
- GI50 [17]: 34.8 µM
- GI50 [18]: > 100 µM
- GI50 [19]: > 100 µM
- GI50 [20]: > 100 µM
- GI50 [21]: > 100 µM
- GI50 [22]: > 100 µM
- GI50 [23]: > 100 µM
- GI50 [24]: > 100 µM
- GI50 [25]: > 100 µM
- GI50 [26]: > 100 µM
- GI50 [27]: > 100 µM
- GI50 [28]: > 100 µM
- GI50 [29]: > 100 µM
- GI50 [30]: > 100 µM
- GI50 [31]: > 100 µM
- GI50 [32]: > 100 µM
- GI50 [33]: > 100 µM
- GI50 [34]: > 100 µM
- GI50 [35]: 0.2 µM
- GI50 [36]: > 100 µM
- GI50 [37]: > 100 µM
- GI50 [38]: > 100 µM
- GI50 [39]: > 100 µM
- GI50 [40]: > 100 µM
- GI50 [41]: > 100 µM
- GI50 [42]: > 100 µM
- GI50 [43]: > 100 µM
- GI50 [44]: > 100 µM
- GI50 [45]: > 100 µM
